Source: ChEMBL document CHEMBL6087468, “TKK130 is a 3-Hydroxy-Propanamidine (HPA) with Potent Antimalarial In Vivo Activity and a High Barrier to Resistance” (J Med Chem, 2025)
Calls of active or inactive are those of the source. The rule behind the calls is not given here.

Experiments:
[1] = Cytotoxicity against human HEK293 cells assessed as cell viability measured after 24 hrs by neutral red assay; assay type: toxicity, cell-based
Plasmodium berghei [2] = experiment: In vivo antiplasmodial activity against Plasmodium berghei infected mouse model assessed as curation rate at 50 mg/kg, po treated 4 times measured at 96 hrs post infection by fluorescence-activated cell sorting (FACS) analysis; assay type: functional
Plasmodium falciparum [3] = experiment: Ex vivo antimalarial activity against Plasmodium falciparum clinical isolates; assay type: functional, organism-based
[4] = Unbound drug concentration in plasma (unknown origin) at 25 ng/ml measured after 24 hrs by dilution method; assay type: ADME, cell-free
Summary of the method: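 Equilibrium dialysis with donor plasma diluted 1:10 or 1:20 in 0.9% saline, spiked at 25 ng/mL, against 0.9% saline acceptor for 24 h at 37 °C. Concentrations by LC–MS/MS against diluted-plasma calibration curves; unbound fraction (acceptor/donor) back-calculated to undiluted plasma; triplicate; itraconazole reference.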

Plasmodium berghei [5] = experiment: In vivo antiplasmodial activity against Plasmodium berghei infected mouse model assessed as curation rate at 3 mg/kg, po treated 4 times measured at 96 hrs post infection by fluorescence-activated cell sorting (FACS) analysis; assay type: functional
[6] = Cmax in mouse infected with Plasmodium berghei at 10 mg/kg, po; assay type: ADME, organism-based; conditions: in vivo
Summary of the method: (§1)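 Single oral dose to P. berghei-infected mice, 2 mice per dose group. Blood sampled at 1, 4 and 24 h post-dose as dried blood spots, plus a blank "0 h" reading. Spots diluted 1:5 (3, 10 mg/kg) or 1:10 (30 mg/kg), then quantified by LC–MS/MS against a whole-blood calibration of 1.56–800 ng/mL with QCs at three levels.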

Plasmodium falciparum [7] = experiment: Antimalarial activity against wild type Plasmodium falciparum Dd2 infected in human erythrocytes assessed as inhibition of parasite growth measured after 72 hrs incubation by [3H]hypoxanthine incorporation assay; assay type: functional, organism-based; conditions: Dd2, Erythrocyte
Summary of the method: (§2)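 Dd2 parent line, and mutants made from it by gene editing or drug selection. Growth inhibition measured by the 72 h [3H]hypoxanthine incorporation assay at Swiss TPH. Values are means of 2 independent biological replicates.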

[8] = AUC (0 to t) in mouse infected with Plasmodium berghei at 10 mg/kg, po; assay type: ADME, organism-based; conditions: in vivo; summary of the method: as §1
Plasmodium falciparum [9] = experiment: Induction of resistance development in Plasmodium falciparum Dd2 Pol delta at 2 x 10^9 initial inoculum per flask at 9 nM measured on day 4 by single-step selection assay; assay type: functional, organism-based
Plasmodium falciparum [10] = experiment: Antimalarial activity against Plasmodium falciparum NF54 infected in human erythrocytes assessed as inhibition of parasite growth measured after 48 hrs incubation by [3H]hypoxanthine incorporation assay; assay type: functional, organism-based; conditions: NF54, Erythrocyte
Plasmodium berghei [11] = experiment: In vivo antiplasmodial activity against Plasmodium berghei infected mouse model assessed as curation rate at 10 mg/kg, po treated 4 times measured at 96 hrs post infection by fluorescence-activated cell sorting (FACS) analysis; assay type: functional
Plasmodium falciparum [12] = experiment: Antimalarial activity against multidrug-resistant Plasmodium falciparum TM90C2b harboring pfcrt, pfmdr1, pfdhfr, pfdhps and pfcytb-Q0 mutated loci assessed as inhibition of parasite growth incubated for 48 hrs by [3H]hypoxanthine incorporation assay; assay type: functional, organism-based
Plasmodium falciparum [13] = experiment: Antimalarial activity against Plasmodium falciparum Dd2 ELQ300 harboring PfcytB-mutant infected in human erythrocytes assessed as inhibition of parasite growth measured after 72 hrs incubation by [3H]hypoxanthine incorporation assay; assay type: functional, organism-based; conditions: Dd2 ELQ300, Erythrocyte; summary of the method: as §2
[14] = Metabolic stability in human liver microsomes assessed as intrinsic clearance at 50 ug/ml measured up to 60 mins; assay type: ADME, Microsome; conditions: microsomes, 1 h, dose 50 µg/ml
Summary of the method: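 Pooled human liver microsomes (150 donors) in 0.1 M potassium phosphate buffer pH 7.4, cosolvent method, analyte at 1 μM final; reactions stopped with ice-cold acetonitrile at 0, 15, 30, 45, 60 min; LC–MS/MS. Clint from ke (negative slope of ln peak-area ratio vs time) via t1/2 = ln2/ke; triplicate; no-cofactor negative control and blank run.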

[15] = Cmax in mouse infected with Plasmodium berghei at 3 mg/kg, po; assay type: ADME, organism-based; conditions: in vivo; summary of the method: as §1
Plasmodium berghei [16] = experiment: In vivo antiplasmodial activity against Plasmodium berghei infected mouse model assessed as parasitemia suppression in blood at 30 mg/kg, po treated 4 times measured at 96 hrs post infection by fluorescence-activated cell sorting (FACS) analysis; assay type: functional
[17] = Cmax in mouse infected with Plasmodium berghei at 30 mg/kg, po; assay type: ADME, organism-based; conditions: in vivo; summary of the method: as §1
Plasmodium berghei [18] = experiment: In vivo antiplasmodial activity against Plasmodium berghei infected mouse model assessed as parasitemia suppression in blood at 50 mg/kg, po treated 4 times measured at 96 hrs post infection by fluorescence-activated cell sorting (FACS) analysis; assay type: functional
Plasmodium falciparum [19] = experiment: Antimalarial activity against multidrug-resistant Plasmodium falciparum Dd2 harboring pfcrt, pfmdr1, pfdhfr, pfdhps mutated loci assessed as inhibition of parasite growth incubated for 48 hrs by [3H]hypoxanthine incorporation assay; assay type: functional, organism-based
Plasmodium falciparum [20] = experiment: Antimalarial activity against Plasmodium falciparum Dd2 SJ557733 harboring Pfatp4-mutant infected in human erythrocytes assessed as inhibition of parasite growth measured after 72 hrs incubation by [3H]hypoxanthine incorporation assay; assay type: functional, organism-based; conditions: Dd2 SJ557733, Erythrocyte; summary of the method: as §2
[21] = Tmax in mouse infected with Plasmodium berghei at 3 mg/kg, po; assay type: ADME, organism-based; conditions: in vivo
Summary of the method: (§3)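 Infected mice (n = 2 per dose) given a single oral dose of 3, 10 or 30 mg/kg; blood sampled as dried blood spots at 1, 4 and 24 h post-dose, diluted before LC–MS analysis against whole-blood dried-spot calibration (1.56–800 ng/mL) with QCs; tmax from concentration–time profiles.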

[22] = Tmax in mouse infected with Plasmodium berghei at 30 mg/kg, po; assay type: ADME, organism-based; conditions: in vivo; summary of the method: as §3
[23] = AUC (0 to t) in mouse infected with Plasmodium berghei at 3 mg/kg, po; assay type: ADME, organism-based; conditions: in vivo; summary of the method: as §1
Plasmodium falciparum [24] = experiment: Induction of resistance development in Plasmodium falciparum Dd2 Pol delta at 2 x 10^7 initial inoculum per flask measured on day 16 by single-step selection assay; assay type: functional, organism-based
[25] = Cytotoxicity against human HepG2 cells assessed as cell viability measured after 24 hrs by neutral red assay; assay type: toxicity, cell-based
Plasmodium berghei [26] = experiment: In vivo antiplasmodial activity against Plasmodium berghei infected mouse model assessed as mean survival time at 10 mg/kg, po treated 4 times measured at 96 hrs post infection by fluorescence-activated cell sorting (FACS) analysis (reference value: 4 days); assay type: functional
[27] = Chemical stability of the compound in aqueous buffer at pH 7.4; assay type: physicochemical
Summary of the method: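 Stability tested in aqueous phosphate buffer, pH 7.4, at room temperature over 24 h, n = 3.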

[28] = Plasma stability at 37 °C measured as remaining drug at 4 hrs sampled in triplicate (concentration 25 ng/mL 2 (TKK130)); assay type: ADME, cell-free; conditions: human, at 25 ng/mL, read-out: Stability
Summary of the method: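 Fresh EDTA human plasma warmed to 37 °C, spiked to 25 ng/mL (0.5% methanol final), split into three fractions, shaken at 37 °C. Samples at 0, 2, 4, 6, 24, 48 h precipitated with ice-cold acetonitrile containing internal standard; LC–MS/MS. Recovery = analyte/IS area ratio relative to 0 h; triplicate.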

[29] = Microsomal binding in human liver microsomes assessed as unbound fraction […] by Equilibrium dialysis; assay type: ADME, Microsome
Summary of the method: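 Equilibrium dialysis across 6 kDa regenerated cellulose membrane: donor 1 μM analyte in 0.5 mg/mL pooled HLMs in 0.1 M potassium phosphate buffer, acceptor 0.9% saline, 24 h at 37 °C. Donor diluted 1:20 in 4% BSA, acetonitrile precipitation, LC–MS/MS against matrix calibration curves; fraction bound from volume-corrected equation, unbound = 1 − bound; triplicate.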

In the case of `Cl.N=C(CC(O)c1cc2c(F)cc(F)cc2c2cc(C(F)(F)F)ccc12)Nc1ccc(F)cc1` (centres undefined), the IC50 at 24 h [1] is reported as 47800 nM, the Activity (Plasmodium berghei [2]) is reported as 100% and the IC50 (Plasmodium falciparum [3]) is reported as 7.5 nM. For the same compound, the “Cp(f)” value [4] was 0.4%, the Activity (Plasmodium berghei [5]) was 0% and the Cmax [6] was 599 ng/mL. The IC50 (Plasmodium falciparum [7]) was 15 nM, the AUC(0-t) [8] was 11600 ng·h/mL and the Activity (Plasmodium falciparum [9]) was “Active; No Subsequent Parasite Growth Observed”. For the same compound, the IC50 (Plasmodium falciparum [10]) was 11 nM, the Activity (Plasmodium berghei [11]) was 33% and the IC50 (Plasmodium falciparum [12]) was 126 nM. The IC50 (Plasmodium falciparum [13]) was 14 nM, the CLint [14] was 1.8 µL/min/mg and the Cmax [15] was 216 ng/mL. It also gave an Activity (Plasmodium berghei [16]) of 99.8%, a Cmax [17] of 2030 ng/mL and an Activity (Plasmodium berghei [18]) of 99.8%. The IC50 (Plasmodium falciparum [19]) was 172 nM, the IC50 (Plasmodium falciparum [20]) was 11 nM and the Tmax [21] was 4 h. The Tmax [22] was 4 h, the AUC(0-t) [23] was 3770 ng·h/mL and the Activity (Plasmodium falciparum [24]) was “inactive”. For the same compound, the IC50 at 24 h [25] was 20000 nM, the MSD (Plasmodium berghei [26]) was 28 days and the Stability [27] was over 90%. It also gave a remaining at 4 h, 25 ng/mL [28] of 89.1% and an Activity [29] of 2.6%.
